Reference: ChEMBL document CHEMBL4138104, “Indole carboxylic acid esters of melampomagnolide B are potent anticancer agents against both hematological and solid tumor cells” (Eur J Med Chem, 2017)

Legend:
Assay type in all cases: functional
UACC-257 = experiment: Growth inhibition of human UACC257 cells incubated for 48 hrs by sulforhodamine B assay; details: UACC-257, 48 h
Summary of the method: (§1)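 NCI-60 screen run at NCI. Cells grown in RPMI medium with 5% FBS and 2 mM L-glutamine, plated at 5,000–40,000 cells/well, and preincubated 24 h at 37 °C. Time-zero plates were TCA-fixed. Compounds came from DMSO stocks and were tested at five concentrations from 10^-4 to 10^-8 M for 48 h. Cells were then TCA-fixed, stained with 0.4% SRB, and OD read at 515 nm. GI50 is the concentration giving a 50% reduction in net protein increase versus control.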

NCI-H23 = experiment: Growth inhibition of human NCI-H23 cells incubated for 48 hrs by sulforhodamine B assay; details: NCI-H23, 48 h
Summary of the method: (§2)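 NCI-60 screen. Compounds were dosed at five concentrations spanning 10^-4 to 10^-8 M for 48 h at 37 °C. Cells were TCA-fixed, stained with 0.4% SRB and read at 515 nm against time-zero and vehicle controls. GI50 is the concentration giving a 50% reduction in net protein increase.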

CCRF-CEM = experiment: Growth inhibition of human CCRF-CEM cells incubated for 48 hrs by sulforhodamine B assay; summary of the method: as §2
SK-OV-3 = experiment: Growth inhibition of human SKOV3 cells incubated for 48 hrs by sulforhodamine B assay; details: SK-OV-3, 48 h; summary of the method: as §2
HL-60(TB) = experiment: Growth inhibition of human HL-60(TB) cells incubated for 48 hrs by sulforhodamine B assay; details: HL-60, 48 h
Summary of the method: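 Performed at NCI's 60-line screen. Cells grown in RPMI with 5% FBS and 2 mM L-glutamine, plated 5,000–40,000 cells/well and incubated 24 h at 37 °C before compound addition. DMSO stocks were diluted in medium with gentamicin, and five concentrations spanning 10^-4 to 10^-8 M were tested. Exposure was 48 h. Cells were fixed with TCA, stained with SRB, and read at 515 nm. GI50 taken from log dose-response curves as 50% reduction in net protein increase versus control.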

MOLT-4 = experiment: Growth inhibition of human MOLT4 cells incubated for 48 hrs by sulforhodamine B assay; details: MOLT-4, 48 h; summary of the method: as §2
HT-29 = experiment: Growth inhibition of human HT-29 cells incubated for 48 hrs by sulforhodamine B assay; details: HT-29, 48 h; summary of the method: as §2
OVCAR-8 = experiment: Growth inhibition of human OVCAR8 cells incubated for 48 hrs by sulforhodamine B assay; details: OVCAR-8, 48 h; summary of the method: as §2
HCT-15 = experiment: Growth inhibition of human HCT15 cells incubated for 48 hrs by sulforhodamine B assay; details: HCT-15, 48 h; summary of the method: as §2
HCT-116 = experiment: Growth inhibition of human HCT116 cells incubated for 48 hrs by sulforhodamine B assay; details: HCT-116, 48 h; summary of the method: as §2
SK-MEL-28 = experiment: Growth inhibition of human SK-MEL-28 cells incubated for 48 hrs by sulforhodamine B assay; details: SK-MEL-28, 48 h; summary of the method: as §2
MCF7 = experiment: Growth inhibition of human MCF7 cells incubated for 48 hrs by sulforhodamine B assay; details: MCF7, 48 h; summary of the method: as §2
A498 = experiment: Growth inhibition of human A498 cells incubated for 48 hrs by sulforhodamine B assay; details: A498, 48 h; summary of the method: as §2
NCI-H322M = experiment: Growth inhibition of human NCI-H322M cells incubated for 48 hrs by sulforhodamine B assay; summary of the method: as §2
K562 = experiment: Growth inhibition of human K562 cells incubated for 48 hrs by sulforhodamine B assay; details: K562, 48 h; summary of the method: as §2
SF-539 = experiment: Growth inhibition of human SF539 cells incubated for 48 hrs by sulforhodamine B assay; details: SF-539, 48 h; summary of the method: as §2
NCI-H226 = experiment: Growth inhibition of human NCI-H226 cells incubated for 48 hrs by sulforhodamine B assay; details: NCI-H226, 48 h; summary of the method: as §2
Malme-3M = experiment: Growth inhibition of human MALME-3M cells incubated for 48 hrs by sulforhodamine B assay; summary of the method: as §2
NCI-H460 = experiment: Growth inhibition of human NCI-H460 cells incubated for 48 hrs by sulforhodamine B assay; details: NCI-H460, 48 h; summary of the method: as §2
RXF 393 = experiment: Growth inhibition of human RXF393 cells incubated for 48 hrs by sulforhodamine B assay; details: RXF 393, 48 h; summary of the method: as §2
NCI/ADR-RES = experiment: Growth inhibition of human NCI/ADR-RES cells incubated for 48 hrs by sulforhodamine B assay; summary of the method: as §2
OVCAR-5 = experiment: Growth inhibition of human OVCAR5 cells incubated for 48 hrs by sulforhodamine B assay; details: OVCAR-5, 48 h; summary of the method: as §2
SW-620 = experiment: Growth inhibition of human SW620 cells incubated for 48 hrs by sulforhodamine B assay; details: SW-620, 48 h; summary of the method: as §1
SF-268 = experiment: Growth inhibition of human SF268 cells incubated for 48 hrs by sulforhodamine B assay; details: SF-268, 48 h; summary of the method: as §2
UO-31 = experiment: Growth inhibition of human UO31 cells incubated for 48 hrs by sulforhodamine B assay; details: UO-31, 48 h; summary of the method: as §1
SN12C = experiment: Growth inhibition of human SN12C cells incubated for 48 hrs by sulforhodamine B assay; summary of the method: as §2
HCC 2998 = experiment: Growth inhibition of human HCC2998 cells incubated for 48 hrs by sulforhodamine B assay; details: HCC 2998, 48 h; summary of the method: as §2
A549 = experiment: Growth inhibition of human A549/ATCC cells incubated for 48 hrs by sulforhodamine B assay; details: A549, 48 h; summary of the method: as §2
UACC-62 = experiment: Growth inhibition of human UACC62 cells incubated for 48 hrs by sulforhodamine B assay; details: UACC-62, 48 h; summary of the method: as §1
U-251 = experiment: Growth inhibition of human U251 cells incubated for 48 hrs by sulforhodamine B assay; details: U-251, 48 h; summary of the method: as §1
SF-295 = experiment: Growth inhibition of human SF295 cells incubated for 48 hrs by sulforhodamine B assay; details: SF-295, 48 h; summary of the method: as §2
LOX IMVI = experiment: Growth inhibition of human LOXIMVI cells incubated for 48 hrs by sulforhodamine B assay; summary of the method: as §2
KM12 = experiment: Growth inhibition of human KM12 cells incubated for 48 hrs by sulforhodamine B assay; details: KM12, 48 h; summary of the method: as §2
SNB-19 = experiment: Growth inhibition of human SNB19 cells incubated for 48 hrs by sulforhodamine B assay; details: SNB-19, 48 h; summary of the method: as §1
RPMI-8226 = experiment: Growth inhibition of human RPMI8226 cells incubated for 48 hrs by sulforhodamine B assay; details: RPMI-8226, 48 h; summary of the method: as §2
HOP-92 = experiment: Growth inhibition of human HOP92 cells incubated for 48 hrs by sulforhodamine B assay; details: HOP-92, 48 h; summary of the method: as §2
[1] = Cytotoxicity against human M9-ENL1 cells assessed as reduction in cell viability by trypan blue staining-based assay
Summary of the method: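 M9-ENL1 AML cells (MLL-ENL-transduced human blood cells) plated at 10^6 cells/mL in alpha-MEM with 5% human plasma, 20% FBS, SCF, IL-3, IL-7 and FLT3. Drug diluted from DMSO stock into PBS, final DMSO ≤0.5%. After 24 h exposure, dead cells assessed by trypan blue and by flow cytometry (Annexin V/PI or Annexin V/7-AAD). Viability normalized to vehicle; EC50 from dose-response curves; triplicate.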

Structure (SMILES) | GI50 (UACC-257) | GI50 (NCI-H23) | GI50 (CCRF-CEM) | GI50 (SK-OV-3) | GI50 (HL-60(TB)) | GI50 (MOLT-4) | GI50 (HT-29) | GI50 (OVCAR-8) | GI50 (HCT-15) | GI50 (HCT-116) | GI50 (SK-MEL-28) | GI50 (MCF7) | GI50 (A498) | GI50 (NCI-H322M) | GI50 (K562) | GI50 (SF-539) | GI50 (NCI-H226) | GI50 (Malme-3M) | GI50 (NCI-H460) | GI50 (RXF 393) | also measured
C=C1C(=O)O[C@@H]2[C@H]3O[C@]3(C)CC/C=C(/COC(=O)c3cc4ccccc4s3)CC[C@@H]12 | 1770 nM | 1740 nM | 400 nM | 13900 nM | 1890 nM | 1880 nM | 490 nM | 1800 nM | 400 nM | 590 nM | 1760 nM | 380 nM | 10100 nM | 1980 nM | 810 nM | 1600 nM | 2000 nM | 1820 nM | 2210 nM | 1230 nM | GI50 (NCI/ADR-RES): 2140 nM; GI50 (OVCAR-5): 2020 nM; GI50 (SW-620): 510 nM; GI50 (SF-268): 1540 nM; GI50 (UO-31): 1400 nM; GI50 (SN12C): 2060 nM; GI50 (HCC 2998): 1750 nM; GI50 (A549): 2040 nM; GI50 (UACC-62): 1850 nM; GI50 (U-251): 1520 nM; GI50 (SF-295): 3330 nM; GI50 (LOX IMVI): 200 nM; GI50 (KM12): 1780 nM; GI50 (SNB-19): 2090 nM; GI50 (RPMI-8226): 560 nM; GI50 (HOP-92): 1680 nM; EC50 [1]: 2700 nM
C=C1C(=O)O[C@@H]2[C@H]3O[C@]3(C)CC/C=C(/COC(=O)c3cc4cc(F)ccc4[nH]3)CC[C@@H]12 | 2280 nM | 1900 nM | 910 nM | 11600 nM | 2070 nM | 2260 nM | 1130 nM | 2170 nM | 1150 nM | 1500 nM | 1790 nM | 1020 nM | 3350 nM | 2690 nM | 2240 nM | 1550 nM | 1760 nM | 1670 nM | 3040 nM | 1470 nM | GI50 (NCI/ADR-RES): 1980 nM; GI50 (OVCAR-5): 1770 nM; GI50 (SW-620): 1430 nM; GI50 (SF-268): 1620 nM; GI50 (UO-31): 1200 nM; GI50 (SN12C): 1850 nM; GI50 (HCC 2998): 2020 nM; GI50 (A549): 3080 nM; GI50 (UACC-62): 1890 nM; GI50 (U-251): 1820 nM; GI50 (SF-295): 7100 nM; GI50 (LOX IMVI): 1050 nM; GI50 (KM12): 1980 nM; GI50 (SNB-19): 5040 nM; GI50 (RPMI-8226): 2000 nM; GI50 (HOP-92): 1380 nM; EC50 [1]: 2800 nM
CN(C)CC1C(=O)O[C@@H]2[C@H]3O[C@]3(C)CC/C=C(/COC(=O)c3cc4ccccc4[nH]3)CC[C@@H]12.O=C(O)/C=C/C(=O)O (stereo partly specified) | 1470 nM | 1960 nM | 320 nM | 2190 nM | 240 nM | 1510 nM | 430 nM | 1680 nM | 290 nM | 290 nM | 2210 nM | 610 nM | 13100 nM | 10800 nM | 630 nM | 2510 nM | 1980 nM | 2010 nM | 5850 nM | 1140 nM | GI50 (NCI/ADR-RES): 1420 nM; GI50 (OVCAR-5): 2380 nM; GI50 (SW-620): 1700 nM; GI50 (SF-268): 1480 nM; GI50 (UO-31): 520 nM; GI50 (SN12C): 2210 nM; GI50 (HCC 2998): 1720 nM; GI50 (A549): 2440 nM; GI50 (UACC-62): 1650 nM; GI50 (U-251): 2610 nM; GI50 (SF-295): 3950 nM; GI50 (LOX IMVI): 170 nM; GI50 (KM12): 2240 nM; GI50 (SNB-19): 11900 nM; GI50 (RPMI-8226): 280 nM; GI50 (HOP-92): 1400 nM; EC50 [1]: 2800 nM
